Pyk2 oligo antag – antagonists of human Pyk2 oligomerization. Q293 cells, Pyk2 FERM NanoBiT luminescence; hits give low values. z-score (the deposit names both 25 µM and 10 µM). 0.83% of 99,000 active;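 active = Z-score of -3 or lower, scaled per plate to the spread of control and sample wells; inactive = z-score above -3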;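 note: negative z-score means lost luminescence so less FERM oligomerization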
Cav3 T inh – human Cav3.2 channel inhibition, primary screen | O95180 | Cav3.2-expressing cells, Fluo-4 calcium fluorescence FDSS; hits give low values | B-score at 10 µM | 4% of 100,000 active;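 active = single-dose well whose peak fluorescence ratio is a statistical outlier from its plate by either plate-standardised score or position-corrected B-score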
hDAT+cocaine – changed human dopamine transporter uptake under cocaine IC80. 1.3% of 110,000 active. B-score at 10 µM. AID 449768. LLC-PK1 hDAT cells, [14C]-dopamine uptake with cocaine IC80; actives deviate in either direction;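 active = Z score or B-score, a plate-position-corrected score, falls beyond the plate's 99.7% confidence bounds, in either direction; inactive = both scores lie inside the 99.7% bounds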
HIV Rev-RRE inh – disrupts HIV-1 Rev binding to RRE RNA; P05866; Rev peptide-RRE RNA binding, FRET; inhibition, % at 8 µM; 0.79% of 97,000 active; AID 704;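 active = inhibition above the screen-wide mean plus 3 SD, cut at about 35% in these data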
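Assay system: Labelled RRE RNA duplex and labelled Rev peptide | Times: 5 min preincubation and 15 min binding, 25 °C | Detection: FRET, ex 480 nm, em 540 and 671 nm | Evaluation: % inhibition of FRET ratio versus controls | Benchmarks: DMSO wells as 0% and neomycin B wells as 100% inhibition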
Measles CPE – protection of cells from measles virus; protection (pct of control), % at 4 µM; Measles virus-infected cells, CPE protection, absorbance; 1.5% of 140,000 active; in the data active = protection mostly above about 24%, no sharp cut-off; inactive = mostly below about 26%
Phagocytosis inh – inhibitors of macrophage phagocytosis. J774A.1 macrophage IgG-bead phagocytosis, imaging. inhibition, % at 5 µM. 0.07% of 110,000 active. AID 1029;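 active = inhibition above the mean of the plate negative controls plus 5 SD, cut at about 13% in these data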;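 note: phagocytic index as fraction of beads internalized from green versus red external bead signal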
Numbers stand for hits; n = inactive; x = no result given. Rows were chosen to be rich in hits. Some 5.9% of all compounds tested hit in one or more screens of this group.

SMILES | Pyk2 oligo antag | Cav3 T inh | hDAT+cocaine | HIV Rev-RRE inh | Measles CPE | Phagocytosis inh
Cc1c(NC(=O)CN2CCN(C(c3ccccc3)c3ccccc3)CC2)c(=O)n(-c2ccccc2)n1C | -3.5 | n | n | n | n | n
C/C(=N\NC(=O)c1nn(C)c(C)c1Br)c1cccc(NC(=O)c2ccoc2C)c1 | x | x | x | x | n | n
Cc1ccc(-c2cn(-c3ccccc3)c(SCC(=O)NC3CCS(=O)(=O)C3)n2)cc1C (stereo not given) | x | x | x | x | n | n
O=C(CNC(=O)c1ccc2ccccc2c1)OCC(=O)N1CCN(S(=O)(=O)c2ccc3ccccc3c2)CC1 | x | x | x | x | n | n
CCOc1ccc(NC(=O)CN2CCN(CC(=O)Nc3ccc(Cl)c(C(F)(F)F)c3)CC2)cc1 | n | -6.2 | n | n | n | x
N=c1c2c(-c3ccccc3)c(-c3ccccc3)n(Cc3ccccc3)c2ncn1CCO | n | -5.2 | n | n | n | x
O=C(Nc1ccc(Cl)cc1)OCCn1nnnc1C(c1ccccc1Cl)N1CCOCC1 (stereo not given) | n | -6.9 | n | n | n | x
Cc1cc(NC(=O)CCNS(=O)(=O)c2cc(Br)cnc2N)ccc1Br | n | -5 | n | n | n | n
O=C(Nc1ccccc1C(F)(F)F)N1CCC(n2c(=O)[nH]c3ccccc32)CC1 | n | n | n | n | n | x
COCc1nnc(NC(=O)c2cc(OC)c(OC)cc2[N+](=O)[O-])s1 | x | x | x | x | n | n
N=c1c2c(-c3ccccc3)c(-c3ccccc3)n(Cc3ccco3)c2ncn1CCCn1ccnc1 | x | x | x | x | n | n
Cc1ccc(S(=O)(=O)N=S(CC2CC2(Cl)Cl)CC2CC2(Cl)Cl)cc1 (stereo not given) | n | n | n | n | n | n
O=C1C2C(C(=O)N1/N=C/c1ccc(N3CCCCC3)o1)C1C=CC2C12CC2 (stereo not given) | x | x | x | x | n | x
Cc1ccc(C2CC(C(F)(F)F)n3nc(C(=O)NCc4c(C)nn(C)c4C)c(Cl)c3N2)cc1 (stereo not given) | -3.5 | n | n | n | n | n
O=c1c2ccccc2nc(-c2ccccc2)n1Cc1ccco1 | n | n | n | n | n | n
Cc1ccc(N2C(=O)Nc3ccc(Br)cc3C2(O)C(=O)NCCCN(C)C)cc1C (stereo not given) | n | n | n | x | 50 | n
CCOc1ccc(Cl)cc1S(=O)(=O)N1CCN(c2ccc(F)cc2)CC1 | n | -3.7 | n | n | n | n
Cn1c(=O)c2c(nc(N/N=C/c3ccc(OC(=O)c4ccco4)cc3)n2Cc2ccccc2)n(C)c1=O | x | x | x | x | n | x
O=C(Nc1ccc2c(c1)C(=O)N(c1ccccc1)C2=O)C1CCCO1 (stereo not given) | n | x | n | n | n | x
O=C(O)CN1C(=O)Nc2ccc(Br)cc2C1c1ccccc1 (stereo not given) | n | n | n | x | 39 | n
Nc1ccc2nc(SCC(=O)Nc3ccc(N4CCOCC4)c(Cl)c3)sc2c1 | x | x | x | x | n | n
Cc1cccc(N(C(=O)c2nsc(Cl)c2Cl)C(C(=O)NC2CCCC2)c2ccc(O)cc2)c1 (stereo not given) | x | x | x | x | n | n
N#Cc1nc(COc2ccc(Br)cc2)oc1N1CCN(Cc2ccccc2)CC1 | n | -7.8 | n | n | n | n
COc1cc2c(C(=O)NCc3ccc(C)o3)cn(CC(C)C)c(=O)c2cc1OC | n | n | n | n | n | x
Cc1ccc(Cl)cc1N1CCN(C(=O)C2(S(=O)(=O)c3ccc(Cl)cc3)CC2)CC1 | n | -6.1 | n | n | n | n
SMILES | Pyk2 oligo antag | Cav3 T inh | hDAT+cocaine | HIV Rev-RRE inh | Measles CPE | Phagocytosis inh
O=C(N1CCN(c2cccc(Cl)c2)CC1)C1(S(=O)(=O)c2ccc(Cl)cc2)CC1 | n | -4.7 | n | n | n | n
O=c1ccc(NS(=O)(=O)c2ccc(Cl)cc2)cn1Cc1ccc(Cl)c(Cl)c1 | n | -4.4 | n | n | n | x
O=C(O)c1ccccc1O | x | n | n | x | 43 | x
O=C(Nc1ccc2c(c1)OCCO2)C1CCN(c2nnnn2-c2ccccc2)CC1 | n | n | n | n | n | n
CCOC(=O)c1c(Nc2ccc(Cl)cc2)sc(/C=C2\C=Nc3ccccc32)c1O | n | n | n | 40 | n | n
CC1=Nc2ccccc2/C1=C\c1nc(-c2ccc(F)cc2)oc1O | n | n | n | 52 | n | n
O=C(CC(C(=O)N1CCc2ccccc21)n1ccnc1)N1CCc2ccccc2C1 (stereo not given) | n | x | x | 60 | n | n
O=C(CCCN1C(=O)c2ccccc2C1=O)Nc1sc2c(c1C(=O)NCc1ccco1)CCC2 | n | n | n | n | n | n
O=C(c1sc2ccccc2c1Cl)N(Cc1cccs1)C1CCS(=O)(=O)C1 (stereo not given) | x | -7.8 | n | n | n | n

From PubChem BioAssay
